High-throughput results deposited in PubChem BioAssay by Johns Hopkins Ion Channel Center.
Rows were chosen to be rich in hits. Some 3.7% of all compounds tested hit in one or more screens of this group.
KCNK9 block: inhibitors of human KCNK9 two-pore domain potassium channel. HEK293 KCNK9, FluxOR thallium flux fluorescence; stronger effect = lower value. B-score at 10 µM. hit rate 1.2% among 310,000;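 active = ratio B-score over 3 SD below the library mean, with starting fluorescence within 5 SD of its mean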;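 note: negative B-score means less thallium flux so channel inhibition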
Kir21 inh: Kir2.1 (mouse) channel inhibition | AID 1672 | hit rate 0.85% among 310,000 | B-score at 10 µM | HEK293-Kir2.1, FluxOR thallium flux fluorescence; stronger effect = lower value | P35561;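 active = fluorescence ratio B-score at or below minus 3 SD of library scores, with starting-brightness B-score within 2 SD, cut at about -4.2 in these data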;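 note: channel flux triggered by added potassium and thallium sulfate stimulus; B-score of peak minus minimum fluorescence over baseline after thallium stimulus; more negative B-score means stronger Kir2.1 block with less thallium influx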
KCNQ1 inh: blocks the human KCNQ1 potassium channel. P51787. CHO-K1 KCNQ1, FluxOR thallium flux fluorescence; stronger effect = higher value. B-score at 10 µM. hit rate 1.3% among 310,000. AID 2642;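 active = compounds whose thallium flux B-score, printed positive for inhibition, exceeds three library SD while starting fluorescence stays within three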;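 note: channel opened by potassium depolarization with thallium stimulus after 20 min compound exposure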
KCNQ1 act: potentiates or activates the human KCNQ1 potassium channel; P51787; CHO-K1 KCNQ1, thallium flux FluxOR fluorescence; stronger effect = higher value; B-score at 10 µM; hit rate 0.35% among 310,000; AID 2648;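 active = fluorescence ratio B-score, a plate-corrected score, at least three library SD, with initial intensity B-score within 5 SD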
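Assay system: CHO-K1 cells stably expressing KCNQ1; Medium: assay buffer with matched DMSO; Also added: K+/Tl+ depolarizing stimulus; Dosing: single dose; Timing: dye 90 min, compound 20 min, room temperature; Measured by: kinetic FluxOR thallium fluorescence, 10-s 1-Hz baseline, 110-s post-stimulus read; Read-out: peak-minus-minimum fluorescence over initial fluorescence, negative-control normalized, B-scored.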
hERG protect: hERG (human) protection from proarrhythmic block; Q12809; CHO-hERG, FluxOR thallium flux, dofetilide IC70 present; AID 1511; activation (rescue from dofetilide block), less the hit threshold, % at 10 µM; hit rate 0.51% among 310,000;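 active = activation above the mean of controls blocked by dofetilide plus 5 SD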;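 note: thallium influx through hERG after potassium depolarization seen as dye fluorescence rise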
KCNK3 inh: human KCNK3 channel inhibition, primary screen; O14649; CHO-KCNK3 thallium flux, FluxOR fluorescence; stronger effect = lower value; B-score at 10 µM; hit rate 0.84% among 340,000; AID 602410;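 active = B-score under library mean minus 4 SD, starting fluorescence ratio at most library mean plus 5 SD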;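 note: more negative B-score means stronger inhibition of thallium flux through KCNK3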
Target sequence (O14649 whole entry, looked up): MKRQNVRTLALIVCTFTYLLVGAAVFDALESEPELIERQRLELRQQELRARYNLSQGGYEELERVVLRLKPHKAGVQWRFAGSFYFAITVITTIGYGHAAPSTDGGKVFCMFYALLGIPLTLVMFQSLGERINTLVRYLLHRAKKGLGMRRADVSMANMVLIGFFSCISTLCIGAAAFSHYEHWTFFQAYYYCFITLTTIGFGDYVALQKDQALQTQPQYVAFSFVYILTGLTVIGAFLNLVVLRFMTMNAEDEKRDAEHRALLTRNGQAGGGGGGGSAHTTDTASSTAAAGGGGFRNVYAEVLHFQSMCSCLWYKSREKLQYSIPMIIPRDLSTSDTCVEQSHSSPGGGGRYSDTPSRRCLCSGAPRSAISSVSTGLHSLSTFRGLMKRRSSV
A number is an active result; 0 = inactive; - = not tested or not shown.

SMILES	KCNK9 block	Kir21 inh	KCNQ1 inh	KCNQ1 act	hERG protect	KCNK3 inh
COC(=O)C1=C(C)N(Cc2ccccc2)C(=NCc2ccccc2)N[C@H]1c1cccc(F)c1	0	-8.8	0	0	0	0
Cc1cccc(C(=O)NNC(=O)C(=O)NC(C)(C)C)c1	0	0	0	0	0	0
CCOC(=O)C[C@H]1c2ccccc2S(=O)(=O)N1Cc1cc(OC)c(OC)c(OC)c1	0	0	0	0	0	0
COc1ccc2c(c1OC)C(=O)OC2Nc1nc(-c2ccc(-c3ccccc3)cc2)cs1 (centres undefined)	-7.1	0	0	0	0	0
CC(C)(C)NC(=O)C(=O)NNC(=O)c1cccc(Br)c1	0	0	0	18	23	0
CCc1nc2ccccc2c(=O)n1NC(=O)c1c(O)c2ccccc2n(CC)c1=O	0	0	0	0	37.0	0
COC(=O)C1=C(C)N(Cc2ccccc2)C(=S)N[C@H]1c1cccc(F)c1	0	0	0	0	0	0
O=C(NCc1ccccn1)C1CCCN(S(=O)(=O)c2cc(Cl)ccc2Cl)C1 (centres undefined)	-	-	-	-	-	0
COc1cccc(NC(=O)c2ccccc2OCc2c(C)noc2C)c1	-	-	-	-	-	-11.3
Cc1ccccc1-n1c(=O)c2ccccc2n(CC(=O)NCc2ccco2)c1=O	0	0	0	0	0	0
CN1CCN(CCC(=O)Nc2cccc(Br)c2)CC1	0	0	0	0	0	0
O=C(CNC(=O)Cc1cccc2ccccc12)NCc1ccc(F)cc1	0	-5.2	0	0	0	0
COc1cc(/C=C(\NC(C)=O)C(=O)Nc2ccc(NC(C)=O)cc2)ccc1OC(C)=O	0	0	0	0	0	0
CCc1ccc([C@@H]2C[C@H]3CN(Cc4ccccc4OC)C(=O)[C@]34CCCN24)cc1	0	0	0	0	0	0
O=C(CCn1c(=O)oc2ccccc21)N1CCN(c2ccccc2F)CC1	0	0	0	0	5.3	0
COc1ccc(OC)c(S(=O)(=O)N2CCC(NC(=O)c3ccccc3)CC2)c1	-7.26	0	0	0	0	0
COc1ccc(/C=N/NC(=O)CC#N)cc1Oc1nc(Cl)ncc1F	0	0	0	0	0	0
O=S(=O)(c1cc(Cl)ccc1Cl)N1CCCCC1	0	0	0	0	0	0
CCC(C(=O)Nc1ccccc1)c1ccccc1 (centres undefined)	0	0	0	0	0	0
C/C(=N\NC(=O)c1nnn(-c2nonc2N)c1CN(C)c1ccccc1)c1ccccn1	-7.6	0	0	0	0	0
Cc1onc(-c2ccccc2)c1CNS(=O)(=O)c1cccc(Br)c1	0	-6.4	0	0	0	0
C=CCSc1nc(Oc2ccccc2)c2sccc2n1	0	0	6	0	0	0
Cc1noc(C)c1CN(C(=S)NC(C)C)c1ccccc1	0	-6.46	0	0	0	0
O=C1/C(=C/c2ccc([N+](=O)[O-])cc2)Oc2cc(O)ccc21	0	0	6	0	0	0
CC1CC(C)CN(CC(=O)NNC(=O)COc2ccc(Cl)cc2)C1 (centres undefined)	-	-	-	-	-	0
SMILES	KCNK9 block	Kir21 inh	KCNQ1 inh	KCNQ1 act	hERG protect	KCNK3 inh
C=CCn1c(SCN2C(=O)c3ccccc3C2=O)nc2ccc(Cl)cc2c1=O	0	0	0	9	0	0
COc1ccc(S(=O)(=O)NC2(C(F)(F)F)N=C(c3ccccc3)NC2=O)cc1 (centres undefined)	-7.94	0	0	0	0	0
Cc1cccc(NC(=O)c2cccc(NS(=O)(=O)c3ccc(Cl)cc3)c2)c1	0	0	10	0	0	0
COc1cccc(-n2ccnc2SCC(=O)Nc2ccccc2)c1	0	-4.86	0	0	0	0
CC(C)=CCC/C(C)=C/CC(C)(C)CNCCN1CCNCC1	0	-8.25	0	0	0	-
Cc1ccc(NC(=O)CSCC(=O)Nc2cc(Cl)ccc2N2CCN(C)CC2)cc1	0	-5.25	0	0	0	0
